PP1 counter = PP1-alpha phosphatase inhibitors, primary screen, counter-screen for PP5 inhibitor project, biochemical, fluorescence, OMFP substrate, single point; Serine/threonine-protein phosphatase PP1-alpha catalytic subunit (Homo sapiens), P62136; purified PP1alpha; inhibition, % at 6.7 µM; hit rate 0.9% among 320,000;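 active = inhibition above the mean inhibition of all tested compounds plus 3 SD, computed separately for each screening campaign, cut at about 15% in these data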
DNA FID counter = compounds displacing fluorescent DNA intercalator, primary screen, artefact control for HCV NS3 helicase inhibitor project, biochemical, FID fluorescence | hit rate 0.17% among 290,000 | DNA fluorescent intercalator displacement | inhibition, % at 7.9 µM; in the data active = inhibition above about 37%;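 note: 0% = vehicle and 100% = reference compound; higher means more ethidium bromide displaced from hairpin DNA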
HCV NS3 hel inh = inhibitors of HCV NS3 helicase, primary screen, biochemical, Cy5 molecular beacon fluorescence; Hepatitis C virus NS3 helicase; NS3 helicase DNA unwinding; AID 1800, 2009; hit rate 0.56% among 290,000; inhibition, % at 10.9 µM;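 active = inhibition above the mean of all tested compounds plus 3 SD, set per campaign, cut at about 35% in these data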;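 note: 0% = DMSO wells and 100% = thioflavine S control wells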
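Measured by: Cy5 fluorescence, 0 and 60 min reads / Assay system: NS3 helicase fragment of HCV / Control set: low DMSO, high thioflavine S at 110 µM / Times: 1 h reaction at 25 °C, ATP-initiated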
PP5 primary = PP5 phosphatase inhibitors, primary screen, biochemical, fluorescence. purified PP5c, OMFP substrate fluorescence. hit rate 0.18% among 320,000. Serine/threonine-protein phosphatase 5 (Homo sapiens), P53041. AID 1987, 2009. inhibition, % at 6.7 µM;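 active = inhibition above the campaign's mean inhibition across all tested compounds plus 3 SD, cut at about 9.5% in these data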;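 note: 0% = DMSO only and 100% = 100 µM cantharidin control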
Target sequence (P53041 whole entry, looked up): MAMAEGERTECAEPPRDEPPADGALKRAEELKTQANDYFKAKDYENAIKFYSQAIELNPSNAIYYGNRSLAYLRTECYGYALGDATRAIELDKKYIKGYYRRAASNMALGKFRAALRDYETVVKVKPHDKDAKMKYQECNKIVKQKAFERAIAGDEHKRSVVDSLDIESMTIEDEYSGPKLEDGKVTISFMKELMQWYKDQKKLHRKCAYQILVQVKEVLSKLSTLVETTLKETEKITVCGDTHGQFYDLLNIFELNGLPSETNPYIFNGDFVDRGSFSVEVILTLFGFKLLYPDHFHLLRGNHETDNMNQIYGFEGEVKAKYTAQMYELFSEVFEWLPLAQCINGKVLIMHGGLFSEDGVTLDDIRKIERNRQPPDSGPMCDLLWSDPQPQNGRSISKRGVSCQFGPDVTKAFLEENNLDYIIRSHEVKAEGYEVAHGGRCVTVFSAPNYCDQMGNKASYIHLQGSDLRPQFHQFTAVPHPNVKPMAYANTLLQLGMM
HIF activator = HIF pathway transcriptional activators, primary screen, cell-based, U2OS HRE-luciferase, luminescence; U2OS HRE-luciferase reporter; normalized: DMSO 0%, desferrioxamine 100%; activation, % at 7.5 µM (by protocol); hit rate 0.32% among 300,000; AID 1910, 2009;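 active = mean activation of at least 10% of the iron chelator positive control signal, with at least half of replicates also reaching 10%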
* hit, by the source's call; / = not tested or not shown. Compounds with a hit are over-represented: about 1.9% of the library has one in this group of screens.

SMILES | PP1 counter | DNA FID counter | HCV NS3 hel inh | PP5 primary | HIF activator
O=C(Nc1cc(-c2ccccc2)[nH]n1)c1ccc(Cl)cc1 | 17.4* | -3.5 | -8.0 | 1.2 | 4.9
CC1(C)CC(=O)C(/C=N/c2ncccc2C(=O)O)=C(O)C1 | -2.8 | 2.2 | -2.9 | 3.7 | -0.7
O=C(N/N=C/c1cc(Cl)ccc1O)c1ccccc1Br | 0.5 | -2.5 | -0.9 | -0.7 | 10.4*
COCc1cc(C)nc(SCc2ccc([N+](=O)[O-])cc2)c1C#N | 0.8 | -5.0 | 14.5 | 2.2 | -32.3
Cc1cccc(C(=O)NCC(=O)N2CCN(S(=O)(=O)c3ccc4c(c3)OCCO4)CC2)c1 | -2.7 | / | / | 0.0 | /
COC(=O)Nc1ccc(=O)n(Cc2c(Cl)cccc2Cl)c1 | -2.2 | -1.3 | 4.8 | -0.8 | 174.9*
COc1cccc(CN2CCC(N(CCc3ccccc3)Cc3ccccc3)CC2)c1OC | 4.3 | 28.5 | -57.4 | 2.9 | 581.5*
CCOC(=O)C1CCN(C(=O)CN(C)S(=O)(=O)c2ccc3c(c2)c(=O)n(C)c(=O)n3C)CC1 | -1.9 | -27.1 | -2.6 | 0.0 | 0.1
O=C(O)COc1ccc(/C=C2/SC(=S)N(Cc3ccccc3)C2=O)cc1 | 15.2* | 9.6 | 11.5 | 1.6 | -1.9
CCCN1CCC(NCc2cn(C)nc2-c2ccc(Oc3ccccc3)cc2)CC1 | -2.0 | 38.9* | -60.9 | -0.5 | -0.3
Cc1ccc(Cl)cc1NC(=O)C[n+]1ccc(Cc2ccc([N+](=O)[O-])cc2)cc1 | 4.4 | 39.7* | -78.6 | -2.5 | -1.3
NC(=O)[C@H]1CC2(CC(c3cccc(NC(=O)COc4ccc(Cl)cc4)c3)=NO2)CN1C(=O)C(c1ccccc1)c1ccccc1 (stereo not given in full) | 16.5* | / | / | 2.2 | -0.3
CC(C)c1ccccc1NC(=O)COc1ccc2c(=O)c(Oc3ccc4ccccc4c3)coc2c1 | 18.4* | -9.8 | 0.3 | 4.4 | -0.8
CC(OC(=O)Cc1c[nH]c2ccccc12)C(=O)Nc1ccccc1[N+](=O)[O-] (stereo not given) | -2.6 | / | / | 1.7 | -0.4
COC(CNC(=O)c1ccc2c(c1)ncn2-c1cccc(C)c1)OC | 1.6 | -23.5 | -3.5 | 1.5 | -0.8
CC(C)(C)OC(=O)COc1cc(OCC(=O)OC(C)(C)C)c2c(=O)cc(-c3ccccc3)oc2c1 | 16.6* | -43.4 | -11.3 | 7.4 | /
CCOc1ccc2nc(NCCNC(=S)NCCCN(C)C)c(C#N)cc2c1 | -3.6 | 41.7* | -19.3 | 0.8 | 0.0
CCCc1sc(N/N=C/c2ccccn2)nc1-c1ccc(F)cc1 | 0.5 | 0.1 | 8.9 | 4.9 | 19.8*
CNc1ccc(Br)cc(C(=O)/C=C/c2ccc(OC)cc2)c1=O | 4.6 | -16.7 | 32.7 | 3.0 | /
CCN1CCN(Cc2ccc(NC(=O)c3ccc(C)c(NC(=O)c4cccc(-c5cn[nH]c(=O)c5)c4)c3)cc2C(F)(F)F)CC1 | 1.7 | 40.5* | -102.9 | 2.4 | 1.0
CC1(C)S[C@@H]2[C@H](NC(=O)COc3ccccc3)C(=O)N2C1C(=O)OCC1CCCCC1 (stereo not given in full) | -11.6 | / | / | 7.2 | -0.9
COc1ccc(/C=C/C(=O)NC(=S)NNC(=O)c2cccnc2)cc1 | 15.9* | -9.9 | 0.8 | 0.8 | -0.1
O=C(Nc1ccccc1)C1Cc2ccccc2CN1C(=O)c1ccco1 (stereo not given) | 1.4 | -4.5 | 2.6 | 0.1 | 4.4
CCC[C@H](CN[C@@H](CNC)[C@H](C)CC)NCCc1cc(C(F)(F)F)cc(C(F)(F)F)c1 | 5.8 | 38.7* | -67.5 | 1.7 | -0.3
O=C(CNC(=O)c1ccccc1Br)N/N=C/c1cc(Br)ccc1O | 3.6 | -3.3 | -2.5 | 1.8 | 21.1*
SMILES | PP1 counter | DNA FID counter | HCV NS3 hel inh | PP5 primary | HIF activator
CC(C)Sc1nc2[nH]ncc2c(=O)[nH]1 | -2.2 | -2.4 | -11.7 | -1.7 | -0.1
COc1cccc(-c2nc(SCC(=O)Nc3nc(-c4ccccc4)c(C)s3)[nH]c(=O)c2C#N)c1 | 17.2* | 13.4 | -8.9 | 1.2 | 0.0
O=C(c1ccc(-c2ccc(Cl)cc2)o1)N1CCN(c2ccc([N+](=O)[O-])cc2Cl)CC1 | 16.2* | -1.6 | -0.4 | -0.1 | 0.5
O=c1cc(NCc2ccccc2)[nH]c(=O)[nH]1 | 5.7 | / | / | 1.9 | 0.4
Cc1ccc(CC(=O)Nc2nccs2)cc1 | 2.7 | -6.3 | 2.5 | 1.1 | -2.6
Nc1nonc1-n1nnc(C(=O)N/N=C/c2ccc(Cl)cc2Cl)c1CN1CCCCC1 | -2.4 | -9.2 | 8.8 | 2.6 | 0.5
COc1ccc(N2C(=NC(=O)CCC3CCCC3)SC3CS(=O)(=O)CC32)cc1 (stereo not given) | -4.2 | -10.1 | -7.0 | 0.4 | 70.8*
COc1ccc(CN(C)C(C)C(=O)N(C)CC(=O)Nc2ccc(C)cc2)cc1F (stereo not given) | -0.2 | / | / | 1.1 | /
CCN(CC)c1ccc(/C=N/NC(=O)c2cccc(S(=O)(=O)Nc3ccccc3OC)c2)c(O)c1 | 10.5 | -19.0 | 17.4 | 3.1 | 91.5*
O=C(C1=C[C@@H](c2csc3ccccc23)C[C@@H](OCc2ccc(CO)cc2)O1)N1CCN(Cc2ccc3c(c2)OCO3)CC1 | 15.8* | -12.2 | -21.2 | 3.9 | 0.8
COc1ccc(NC(=O)CCS(=O)(=O)c2ccc3c(c2)CCN3C(C)=O)cc1 | -4.5 | -6.3 | 4.5 | -0.5 | 10.4*
O=C(NC1CCCc2ccccc21)c1cccc(S(=O)(=O)N2CCOCC2)c1 (stereo not given) | -0.9 | -7.5 | -0.1 | 0.7 | -0.7
COC(=O)c1ccccc1NC(=O)CSc1nc(N)cc(N)n1 | -1.3 | -3.1 | 2.5 | 0.2 | -0.1
CC(CCc1ccccc1)NC(=O)C1CC1 (stereo not given) | -1.6 | / | / | -3.8 | -0.7
CCc1ccc(-c2nc(CN3CCC(C(=O)NCCN(CC)c4ccccc4)CC3)c(C)o2)cc1 | -0.5 | 15.5 | -50.3 | 4.7 | -2.8
CC1Nc2nc(NC(=O)C(C)(C)C)[nH]c(=O)c2N(C)C1C (stereo not given) | -5.6 | -4.3 | -20.9 | 0.5 | -0.3
Nc1nc2nc(-c3cccs3)cc(C(F)(F)F)n2n1 | 0.6 | 0.6 | 7.0 | -1.3 | 24.2*
CCOc1ccccc1N1CCN(C(=S)NC(=O)C23CC4CC(CC(C4)C2)C3)CC1 | -4.9 | -3.4 | 0.6 | 0.7 | 404.4*
COc1ccc(-c2nc(NCCCN(C)C)c3ccccc3n2)cc1 | -5.2 | 78.7* | 28.3 | 0.7 | 2.0
COc1cc(/C=N/NC(=S)Nc2cccc(S(=O)(=O)N(C)C)c2)cc(OC)c1O | 2.1 | -10.1 | 3.3 | 2.8 | -0.4
CC(O)[C@H](NC(=O)C1(c2ccccc2)CCN(C(=O)OC(C)(C)C)CC1)C(=O)O (stereo not given in full) | -3.6 | -25.9 | -5.5 | 3.5 | -0.2
O=Cc1cc(N=Nc2cccc(C(=O)O)c2)ccc1O | 4.4 | 3.9 | 7.7 | 2.5 | 0.2
CC1(C)S[C@@H]2[C@H](NC(=O)COc3ccccc3)C(=O)N2C1C(=O)OCc1cc2ccccc2n1S(=O)(=O)c1ccccc1 (stereo not given in full) | 25.2* | -43.3 | -0.3 | 1.1 | 0.3
O=C(O)CN1C(=O)COc2ccc(S(=O)(=O)N3CCCCCC3)cc21 | -1.4 | -5.7 | 1.8 | -0.8 | -0.2
CCN(CC)CCN(C(=O)CCS(=O)(=O)c1ccccc1)c1nc2cc3c(cc2s1)OCO3 | -3.2 | 13.4 | -54.2 | 0.0 | 0.4

Screening results from PubChem.
